Assay outcomes (PubChem)
STEP inh: inhibitors of human striatal-enriched phosphatase STEP. 0.25% of 360,000 active. inhibition, % at 20 µM. AID 588621. P54829. recombinant STEP, OMFP fluorogenic substrate, fluorescence;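 active means inhibition at 20 µM, scaled per plate between control wells, above about 37%, limit read from the data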
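System: isolated STEP enzyme; schedule: 20 min enzyme reaction at room temperature, protected from light; medium: Bis-Tris buffer pH 6.0, 2.5 mM DTT, 0.005% Tween 20; signal: fluorescence, 480/540 nm; dosing: single compound dose of 20 µM, 1% DMSO final; also added: OMFP substrate, 25 µM final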
GRK2 inh: human GRK2 inhibition via aptamer displacement. bead flow cytometry, FAM-aptamer displacement from GRK2. 0.59% of 330,000 active. AID 488847. P25098. inhibition of aptamer binding, % at 10 µM;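 active means inhibition of aptamer binding above 40%, roughly 3 SD of noise, on plates passing a quality check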;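 further: median bead fluorescence of bound FAM aptamer so fluorescent compounds give negative values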
LMPTP inh: blocks human LMPTP phosphatase; P24666; recombinant LMPTP-A, OMFP fluorogenic substrate, fluorescence intensity; inhibition, % at 20 µM; 0.22% of 360,000 active; AID 651560;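 active means compounds that cut the enzyme signal by at least half of the control window in the single-dose screen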
Target sequence (P24666 whole entry, looked up): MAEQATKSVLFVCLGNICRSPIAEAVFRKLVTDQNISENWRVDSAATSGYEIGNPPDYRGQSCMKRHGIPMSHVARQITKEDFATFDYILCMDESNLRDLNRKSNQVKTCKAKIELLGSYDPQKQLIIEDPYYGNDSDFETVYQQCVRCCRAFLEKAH
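Test system – LMPTP-A enzyme · Amount – LMPTP-A at 0.625 nM final in the reaction · Buffer or medium – Bis-Tris pH 6.0, DTT, detergent · Reagent – OMFP 400 µM · Doses – single 20 µM dose · Schedule – reaction 50 min, room temperature, dark · Detection – fluorescence intensity of OMFP turnover product · Evaluation – percent inhibition versus substrate-only and uninhibited controls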
Scp-1 inhibitor: blocks human Scp-1 phosphatase activity; Recombinant Scp1, phosphopeptide, malachite green phosphate absorbance; Q9GZU7; 0.88% of 340,000 active; inhibition, % at 20 µM;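 active means inhibition above about 50% at 20 µM, limit read from the data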
Target sequence (Q9GZU7 76-261 limits assumed): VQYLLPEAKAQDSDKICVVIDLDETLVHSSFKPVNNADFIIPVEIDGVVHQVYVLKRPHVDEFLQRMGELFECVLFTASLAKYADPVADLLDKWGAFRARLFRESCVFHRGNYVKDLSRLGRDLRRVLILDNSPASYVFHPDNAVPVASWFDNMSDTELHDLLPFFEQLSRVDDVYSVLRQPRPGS
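Material – SCP-1 phosphatase catalytic domain, residues 76-261 · Buffer or medium – Acidic Tris acetate buffer with magnesium and detergent · Also added – Phospho 17-mer peptide substrate · Compound – single 20 µM dose, 1% DMSO · Times – 45 min room-temperature reaction, 5 min colour, 30 min stabiliser · Technique – Phosphate-binding colour reagent, absorbance read at 630 nm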
DNMT1 inh: DNMT1 (human) enzyme inhibition. P26358. DNMT1 molecular beacon, Hinp1I cleavage, fluorescence. inhibition (reported as % activation of signal), % at 10 µM. 0.83% of 360,000 active; in the data active means inhibition above about 50%
SUMO1 PPI mod: alters human SUMO1 binding to SIM partners | 0.33% of 360,000 active | inhibition, % at 20 µM | SUMO1 binding to a labelled peptide, TR-FRET, 1 h | AID 602429; in the data active means inhibition above about 37%
Target sequence (P63165 whole entry, looked up): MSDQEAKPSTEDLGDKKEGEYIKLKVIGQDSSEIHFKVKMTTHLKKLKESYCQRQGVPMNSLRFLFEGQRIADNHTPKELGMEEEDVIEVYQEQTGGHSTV
Numbers stand for hits. Only some compounds are listed: those with a hit (about 2.2% of all), similar ones and a draw of the others.

O=C(c1ccccc1)N1CCC(c2nc3c(nnn3Cc3ccco3)c(=O)[nH]2)CC1 was read as STEP inh inactive, GRK2 inh inactive, LMPTP inh inactive, Scp-1 inhibitor inactive, DNMT1 inh inactive and SUMO1 PPI mod 53.
Screening O=S(=O)(Nc1cc2nc3ccccc3nc2n1Cc1ccccc1)c1ccc(Cl)cc1 returned STEP inh inactive, GRK2 inh inactive, LMPTP inh inactive, Scp-1 inhibitor inactive, DNMT1 inh 89 and SUMO1 PPI mod 51.
For CCOC(=O)c1sc2nc(CSc3ccccc3Cl)[nH]c(=O)c2c1C the results were STEP inh inactive, GRK2 inh inactive, LMPTP inh inactive, Scp-1 inhibitor inactive, DNMT1 inh inactive and SUMO1 PPI mod inactive.
CC(C)c1onc(C(=O)N2CCN(C(c3ccccc3)c3ccccc3)CC2)c1[N+](=O)[O-] was read as STEP inh inactive, GRK2 inh inactive, LMPTP inh inactive, Scp-1 inhibitor inactive, DNMT1 inh inactive and SUMO1 PPI mod 43.2.
`Cn1c(=O)oc2cc(S(=O)(=O)NCc3cccnc3)ccc21` gave STEP inh inactive, GRK2 inh inactive, LMPTP inh inactive, Scp-1 inhibitor inactive, DNMT1 inh inactive and SUMO1 PPI mod inactive.
For CCOc1ccc(C(=O)CC(C(=O)O)N2CCCCC2)cc1 (stereo unspecified) the results were STEP inh inactive, GRK2 inh 43, LMPTP inh inactive, Scp-1 inhibitor inactive, DNMT1 inh inactive and SUMO1 PPI mod inactive.
For CCCOc1ccc(/C=C2/C(=O)ON=C2C)cc1OCC the results were STEP inh inactive, GRK2 inh inactive, LMPTP inh inactive, Scp-1 inhibitor inactive, DNMT1 inh inactive and SUMO1 PPI mod inactive.
O=C(Nc1nc(OCC(F)(F)F)cnc1/C=C\c1ccccc1)c1ccccc1 was read as STEP inh inactive, LMPTP inh inactive, DNMT1 inh inactive and SUMO1 PPI mod inactive.
For COc1ccc(Nc2c(C3CC3)nc3nc(C)cc(C)n23)cc1 the results were LMPTP inh inactive and SUMO1 PPI mod inactive.
CC1CCN(C(=O)COC(=O)/C=C/c2ccc(Br)o2)CC1 was read as STEP inh inactive, GRK2 inh inactive, LMPTP inh inactive, Scp-1 inhibitor inactive, DNMT1 inh inactive and SUMO1 PPI mod inactive.
Screening CCCSc1nc2c([nH]1)c(=O)n(C)c(=S)n2C returned STEP inh inactive, LMPTP inh inactive, Scp-1 inhibitor inactive, DNMT1 inh inactive and SUMO1 PPI mod inactive.
`C/C(Cc1ccccc1)=N\NC(=O)CNC(=O)c1ccccc1` gave STEP inh inactive, GRK2 inh inactive, LMPTP inh inactive, Scp-1 inhibitor inactive, DNMT1 inh inactive and SUMO1 PPI mod inactive.
CC1(C(=O)NC2CCc3ccccc32)CCN1CCc1ccccc1 (stereo unspecified) was read as STEP inh inactive, LMPTP inh inactive, DNMT1 inh inactive and SUMO1 PPI mod inactive.
O=C(c1ccccc1)c1ccc2cc(O)ccc2c1 was read as STEP inh inactive, GRK2 inh 67, LMPTP inh inactive, Scp-1 inhibitor inactive, DNMT1 inh inactive and SUMO1 PPI mod inactive.
O=S1(=O)N=C(N2CCCc3ccccc32)c2ccccc21 was read as STEP inh inactive, GRK2 inh inactive, LMPTP inh inactive, Scp-1 inhibitor inactive, DNMT1 inh inactive and SUMO1 PPI mod inactive.
Screening COc1cccc(CNc2nc(NCC3CC3)nc3ccsc23)c1OC returned STEP inh inactive, LMPTP inh 60, DNMT1 inh inactive and SUMO1 PPI mod inactive.
Screening CC1=C(C#N)c2nc(N)c(C#N)c(C)c2/C1=C\c1ccc(OCC(=O)O)c(Cl)c1 returned STEP inh inactive, GRK2 inh inactive, LMPTP inh inactive, Scp-1 inhibitor inactive, DNMT1 inh inactive and SUMO1 PPI mod 37.4.
For COc1ccc2c(CC(=O)OCC(=O)Nc3ccc(C)cc3)coc2c1 the results were STEP inh inactive, GRK2 inh 44, LMPTP inh inactive, Scp-1 inhibitor inactive, DNMT1 inh inactive and SUMO1 PPI mod inactive.
CN(Cc1ccccc1)C(=O)c1ccc(Cc2cn(C)c3ccccc23)nc1 was read as STEP inh inactive, LMPTP inh inactive, DNMT1 inh inactive and SUMO1 PPI mod inactive.
